Data from ChEMBL document CHEMBL1154321, “Benzoxazole piperidines as selective and potent somatostatin receptor subtype 5 antagonists” (Bioorg Med Chem Lett, 2009).
In brackets after ≈: the same amount, converted by molar mass. One block for each molecule: values may come before it.

Key:
[1] = biological target: T1, Somatostatin receptor type 5 (Homo sapiens, UniProt P35346); test: Displacement of SST14 from human recombinant SST5 receptor expressed in CHO cells by radioligand binding assay; format: cell-based
T1 sequence (P35346 whole entry): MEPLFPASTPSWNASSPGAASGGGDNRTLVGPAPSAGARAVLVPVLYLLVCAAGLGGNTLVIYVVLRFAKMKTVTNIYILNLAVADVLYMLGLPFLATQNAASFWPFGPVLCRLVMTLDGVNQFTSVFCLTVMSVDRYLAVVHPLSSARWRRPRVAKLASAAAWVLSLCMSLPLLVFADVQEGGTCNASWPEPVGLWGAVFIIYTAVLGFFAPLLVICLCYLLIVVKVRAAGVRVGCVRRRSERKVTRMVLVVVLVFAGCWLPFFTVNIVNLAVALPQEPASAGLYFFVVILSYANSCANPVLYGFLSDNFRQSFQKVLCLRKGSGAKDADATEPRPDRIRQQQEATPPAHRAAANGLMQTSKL
In short: (§1)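 Membranes prepared by sonication from cells expressing the SST receptor subtype, incubated with radiolabeled 11-Tyr SST-14 tracer and test compound at varying concentrations; non-labeled SST-14 defined non-specific binding. Incubation stopped by glass-fiber filtration, bound radioactivity counted; IC50 for half-maximal binding inhibition estimated and Ki derived.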

[2] = biological target: Somatostatin receptor type 2 (Homo sapiens, UniProt P30874); test: Displacement of SST14 from human recombinant SST2 receptor; in short: as §1
Somatostatin receptor type 2, sequence (P30874 whole entry): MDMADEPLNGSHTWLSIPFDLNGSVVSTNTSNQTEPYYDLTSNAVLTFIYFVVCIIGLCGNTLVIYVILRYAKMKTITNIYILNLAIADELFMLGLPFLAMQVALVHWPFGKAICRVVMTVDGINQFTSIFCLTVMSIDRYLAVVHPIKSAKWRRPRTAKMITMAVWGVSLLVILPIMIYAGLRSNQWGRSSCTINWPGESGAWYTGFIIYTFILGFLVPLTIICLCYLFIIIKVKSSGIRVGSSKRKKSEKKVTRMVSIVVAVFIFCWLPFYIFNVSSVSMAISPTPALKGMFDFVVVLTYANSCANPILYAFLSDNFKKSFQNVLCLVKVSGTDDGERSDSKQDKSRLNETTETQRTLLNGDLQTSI

[3] = biological target: Somatostatin receptor type 3 (Homo sapiens, UniProt P32745); test: Displacement of SST14 from human recombinant SST3 receptor; in short: as §1
Somatostatin receptor type 3, sequence (P32745 whole entry): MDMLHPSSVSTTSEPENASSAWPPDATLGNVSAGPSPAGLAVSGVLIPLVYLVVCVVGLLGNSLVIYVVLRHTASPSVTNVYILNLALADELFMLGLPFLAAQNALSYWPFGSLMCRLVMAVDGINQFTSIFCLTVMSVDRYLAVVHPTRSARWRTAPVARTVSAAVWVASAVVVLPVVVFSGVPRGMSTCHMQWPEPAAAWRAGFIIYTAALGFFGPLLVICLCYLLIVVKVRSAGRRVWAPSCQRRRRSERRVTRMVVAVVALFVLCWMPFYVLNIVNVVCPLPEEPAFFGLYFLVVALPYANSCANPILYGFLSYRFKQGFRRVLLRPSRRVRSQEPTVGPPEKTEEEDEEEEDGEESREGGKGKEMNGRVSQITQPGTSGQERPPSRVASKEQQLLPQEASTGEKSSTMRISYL

[4] = biological target: Somatostatin receptor type 4 (Homo sapiens, UniProt P31391); test: Displacement of SST14 from human recombinant SST4 receptor; in short: as §1
Somatostatin receptor type 4, sequence (P31391 whole entry): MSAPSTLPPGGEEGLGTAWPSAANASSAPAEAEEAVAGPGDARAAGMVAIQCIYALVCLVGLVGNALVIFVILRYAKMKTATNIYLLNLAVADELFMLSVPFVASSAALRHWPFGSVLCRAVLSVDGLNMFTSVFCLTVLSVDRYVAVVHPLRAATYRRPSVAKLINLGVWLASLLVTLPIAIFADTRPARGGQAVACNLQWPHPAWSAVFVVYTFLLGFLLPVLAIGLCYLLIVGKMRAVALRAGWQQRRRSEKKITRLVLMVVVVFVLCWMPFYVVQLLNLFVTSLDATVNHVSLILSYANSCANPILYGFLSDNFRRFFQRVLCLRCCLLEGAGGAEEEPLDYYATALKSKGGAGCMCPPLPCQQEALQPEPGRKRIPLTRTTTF

[5] = biological target: Voltage-gated inwardly rectifying potassium channel KCNH2 (Homo sapiens, UniProt Q12809); test: (§2) Inhibition of human ERG expressed in CHO cells by patch clamp technique; format: cell-based
Voltage-gated inwardly rectifying potassium channel KCNH2, sequence (Q12809 whole entry): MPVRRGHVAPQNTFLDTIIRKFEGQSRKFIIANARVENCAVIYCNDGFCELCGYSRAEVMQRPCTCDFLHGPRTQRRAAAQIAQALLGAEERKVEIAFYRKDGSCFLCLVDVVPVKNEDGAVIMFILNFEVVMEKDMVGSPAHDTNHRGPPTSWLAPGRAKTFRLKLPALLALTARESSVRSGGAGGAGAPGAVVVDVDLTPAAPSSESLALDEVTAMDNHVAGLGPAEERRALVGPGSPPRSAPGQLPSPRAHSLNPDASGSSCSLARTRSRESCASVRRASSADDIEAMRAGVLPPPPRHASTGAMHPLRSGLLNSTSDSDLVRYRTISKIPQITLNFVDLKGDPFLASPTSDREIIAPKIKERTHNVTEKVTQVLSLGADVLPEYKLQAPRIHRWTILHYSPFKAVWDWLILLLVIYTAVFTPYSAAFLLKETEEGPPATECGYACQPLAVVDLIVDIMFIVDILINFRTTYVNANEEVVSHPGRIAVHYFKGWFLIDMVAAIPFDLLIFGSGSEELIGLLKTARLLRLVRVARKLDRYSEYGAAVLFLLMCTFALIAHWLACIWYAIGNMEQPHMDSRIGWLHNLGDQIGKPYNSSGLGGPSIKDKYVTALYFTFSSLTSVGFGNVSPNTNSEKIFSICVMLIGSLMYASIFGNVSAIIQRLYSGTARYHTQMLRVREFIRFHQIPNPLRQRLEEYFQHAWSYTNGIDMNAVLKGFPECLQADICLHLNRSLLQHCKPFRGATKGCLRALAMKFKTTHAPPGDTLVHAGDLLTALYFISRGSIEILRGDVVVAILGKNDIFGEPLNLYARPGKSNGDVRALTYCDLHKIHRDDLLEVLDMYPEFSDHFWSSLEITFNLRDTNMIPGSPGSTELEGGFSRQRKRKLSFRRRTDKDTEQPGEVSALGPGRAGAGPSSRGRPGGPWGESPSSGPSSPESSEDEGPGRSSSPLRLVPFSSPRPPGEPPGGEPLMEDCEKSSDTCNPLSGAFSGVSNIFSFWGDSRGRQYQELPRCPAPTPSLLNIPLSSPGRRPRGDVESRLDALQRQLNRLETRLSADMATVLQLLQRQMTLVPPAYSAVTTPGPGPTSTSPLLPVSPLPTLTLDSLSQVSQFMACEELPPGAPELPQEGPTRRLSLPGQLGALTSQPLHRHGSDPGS

[6] = Solubility in phosphate buffer at pH 6.5 by lyophilization solubility assay; format: physicochemical
In short: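 Lyophilized DMSO stock solutions redissolved in 50 mM phosphate buffer, pH 6.5; solubility read spectrophotometrically.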

[7] = sPermeability by PAMPA; format: ADME; conditions: read-out: permeability
In short: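 Parallel artificial membrane permeation; Pe categorized as low (<0.1), medium (0.1–1.0) or high (>1.0).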

[8] = Octanol-TAPSO partition coefficient, log D at pH 7.4 by spectrophotometry; format: physicochemical; conditions: octanol/TAPSO buffer
In short: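 Spectrophotometric log D in 1-octanol/50 mM TAPSO buffer, pH 7.4, containing 5% (v/v) DMSO.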

[9] = Dissociation constant, pKa by spectrophotometry; format: physicochemical
[10] = Clearance in Wistar rat administered as single dose; format: ADME, organism-based; conditions: in vivo
[11] = Volume of distribution at steady state in Wistar rat administered as single dose; format: ADME, organism-based; conditions: in vivo, read-out: Vdss
[12] = Terminal half-life in Wistar rat administered as single dose; format: ADME, organism-based; conditions: in vivo, read-out: beta t1/2 (converted)
[13] = Oral bioavailability in Wistar rat administered as single dose; format: ADME, organism-based; conditions: in vivo
Histamine H1 receptor = Histamine H1 receptor (Homo sapiens, UniProt P35367); test: Binding affinity to human histamine H1 receptor
Histamine H1 receptor, sequence (P35367 whole entry): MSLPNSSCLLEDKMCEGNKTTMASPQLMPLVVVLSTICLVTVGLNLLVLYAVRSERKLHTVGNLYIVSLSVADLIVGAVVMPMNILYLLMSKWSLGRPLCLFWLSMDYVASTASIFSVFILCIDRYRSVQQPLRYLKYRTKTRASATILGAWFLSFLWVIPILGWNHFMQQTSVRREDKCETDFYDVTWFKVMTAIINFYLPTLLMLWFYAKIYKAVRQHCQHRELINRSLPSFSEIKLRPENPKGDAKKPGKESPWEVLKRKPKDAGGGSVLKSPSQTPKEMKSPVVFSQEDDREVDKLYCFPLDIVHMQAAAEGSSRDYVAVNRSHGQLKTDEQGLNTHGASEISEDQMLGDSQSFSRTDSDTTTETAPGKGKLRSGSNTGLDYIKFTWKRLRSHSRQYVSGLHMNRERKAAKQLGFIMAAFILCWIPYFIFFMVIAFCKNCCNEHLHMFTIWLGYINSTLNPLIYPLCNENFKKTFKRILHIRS

Homo sapiens = organism: Homo sapiens; test: Selectivity ratio of Ki for human histamine H1 receptor to Ki for human SST5 receptor
[14] = biological target: 5-hydroxytryptamine receptor 2B (Homo sapiens, UniProt P41595); test: Binding affinity to human 5HT2B receptor
5-hydroxytryptamine receptor 2B, sequence (P41595 whole entry): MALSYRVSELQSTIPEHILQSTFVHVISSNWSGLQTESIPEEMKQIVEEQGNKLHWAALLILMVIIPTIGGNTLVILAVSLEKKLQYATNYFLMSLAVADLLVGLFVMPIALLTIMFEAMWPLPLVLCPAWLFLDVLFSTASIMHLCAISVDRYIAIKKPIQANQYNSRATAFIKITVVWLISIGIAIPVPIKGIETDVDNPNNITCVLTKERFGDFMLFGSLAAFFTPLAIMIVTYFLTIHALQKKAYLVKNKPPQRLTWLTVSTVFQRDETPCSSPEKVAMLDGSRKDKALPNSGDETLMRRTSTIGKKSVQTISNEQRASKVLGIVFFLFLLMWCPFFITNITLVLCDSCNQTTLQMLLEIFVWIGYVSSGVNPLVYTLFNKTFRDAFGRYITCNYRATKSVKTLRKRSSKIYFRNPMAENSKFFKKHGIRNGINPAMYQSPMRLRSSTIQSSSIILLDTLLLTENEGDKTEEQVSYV

[15] = biological target: Somatostatin receptor type 1 (Homo sapiens, UniProt P30872); test: Displacement of SST14 from human recombinant SST1 receptor; in short: as §1
Somatostatin receptor type 1, sequence (P30872 whole entry): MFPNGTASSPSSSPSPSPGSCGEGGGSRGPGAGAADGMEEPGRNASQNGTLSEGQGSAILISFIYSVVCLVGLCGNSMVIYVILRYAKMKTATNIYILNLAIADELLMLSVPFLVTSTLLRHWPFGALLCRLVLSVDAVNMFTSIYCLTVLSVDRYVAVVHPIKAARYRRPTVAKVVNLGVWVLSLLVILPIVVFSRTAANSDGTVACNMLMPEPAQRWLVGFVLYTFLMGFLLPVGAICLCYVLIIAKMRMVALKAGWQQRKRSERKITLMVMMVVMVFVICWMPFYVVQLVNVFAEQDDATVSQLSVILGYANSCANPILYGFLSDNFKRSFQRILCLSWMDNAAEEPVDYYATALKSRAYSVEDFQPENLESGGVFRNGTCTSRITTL

[16] = biological target: T1, Somatostatin receptor type 5; test: Antagonist activity at human SST5 receptor expressed in CHO cells assessed as inhibition of forskolin-induced cAMP release by TR-FRET assay; format: functional, cell-based
In short: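 Transfected cells incubated with forskolin, 0.15 nM SST-14 and test compound at varying concentrations; cellular cAMP measured by FRET-based assay. IC50 taken as concentration half-maximally reversing the SST-14 effect, read from concentration-versus-cAMP curves.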

hERG (KCNH2) = hERG (KCNH2) (Homo sapiens, UniProt Q12809); test: as §2; format: cell-based; conditions: human, CHO cells expressing human ERG

SMILES: CCOc1cc(CN2CCC(Nc3nc4ccc(C(=O)O)cc4o3)CC2)ccc1Cl
Ki [1]: 0.023 µM
Ki [15]: > 10 µM
Ki [2]: > 10 µM
Ki [3]: > 10 µM
Ki [4]: > 10 µM
IC50 [5]: > 10 µM
solubility [6]: 7 µg/mL (≈ 16.3 µM)
Papp [7]: 3.6 ×10⁻⁶ cm/s
logD [8]: 1.39
IC50 [16]: 0.098 µM
clearance [10]: 27 mL/min/kg
Vd [11]: 4.3 L/kg
half-life [12]: 3.1 h
bioavailability [13]: 57%

SMILES: CCOc1cc(CN2CCC(Nc3nc4cc(C(=O)O)ccc4o3)CC2)cc(OCC)c1Cl
Ki [1]: 0.003 µM
Ratio Ki (Homo sapiens): > 200
Ki [15]: 4.5 µM
Ki [2]: > 10 µM
Ki [3]: > 10 µM
Ki [4]: > 10 µM
IC50 [5]: > 10 µM
solubility [6]: 14 µg/mL (≈ 29.5 µM)
Papp [7]: 2.09 ×10⁻⁶ cm/s
logD [8]: 1.82
clearance [10]: 18 mL/min/kg
Vd [11]: 1.8 L/kg
half-life [12]: 4.9 h
bioavailability [13]: 12%

SMILES: CCOc1cc(CN2CCC(Nc3nc4ccccc4o3)CC2)ccc1OC
Ratio Ki (Homo sapiens): 5.2
Ki [2]: > 10 µM
Ki [3]: > 10 µM
Ki [4]: > 10 µM
Ki [14]: 0.041 µM
IC50 (hERG (KCNH2)): < 0.1 µM
pKa [9]: 8.3
clearance [10]: 84 mL/min/kg
Vd [11]: 4.1 L/kg
half-life [12]: 0.7 h
bioavailability [13]: 6%

SMILES: CCOc1cc(CN2CCC(Nc3nc4cc(NC(=O)C5CCC5)ccc4o3)CC2)ccc1OC
Ki [1]: 0.182 µM
Ki (Histamine H1 receptor): 0.923 µM
Ratio Ki (Homo sapiens): 5.1
Ki [15]: 4.95 µM
Ki [2]: > 10 µM
Ki [3]: > 10 µM
Ki [4]: > 10 µM
Ki [14]: > 10 µM
solubility [6]: > 638 µg/mL
Papp [7]: 1.1 ×10⁻⁶ cm/s
logD [8]: 2.64

SMILES: CCOc1cc(CN2CCC(Nc3nc4ccccc4o3)CC2)ccc1Cl
Ki (Histamine H1 receptor): 0.266 µM
Ratio Ki (Homo sapiens): 2.4
Ki [2]: > 10 µM
Ki [3]: > 10 µM
Ki [4]: > 10 µM
Ki [14]: 0.074 µM
solubility [6]: 44 µg/mL (≈ 114 µM)
Papp [7]: 0.49 ×10⁻⁶ cm/s
logD [8]: 3.44
pKa [9]: 7.63

SMILES: CCOc1cc(CN2CCC(Nc3nc4cc(Cl)c(S(N)(=O)=O)cc4o3)CC2)ccc1F
Ki [1]: 0.252 µM
Ki (Histamine H1 receptor): 1.37 µM
Ratio Ki (Homo sapiens): 5.5
Ki [2]: > 10 µM
Ki [3]: > 10 µM
Ki [4]: > 10 µM
Ki [14]: > 10 µM
solubility [6]: 32 µg/mL (≈ 66.3 µM)
Papp [7]: 2.45 ×10⁻⁶ cm/s
logD [8]: 2.78
pKa [9]: 7.61

SMILES: CCOc1cc(CN2CCC(Nc3nc4cc(S(N)(=O)=O)ccc4o3)CC2)cc(OCC)c1N
Ki (Histamine H1 receptor): 2.6 µM
Ratio Ki (Homo sapiens): 200
Ki [15]: 1.75 µM
solubility [6]: 335 µg/mL (≈ 684 µM)
logD [8]: 1.62
pKa [9]: 8.28

Second part, led by results:

Ki [1]: 0.008 µM
Ki [2]: > 10 µM
Ki [3]: > 10 µM
Ki [4]: > 10 µM
solubility [6]: 148 µg/mL (≈ 324 µM)
Papp [7]: 1.61 ×10⁻⁶ cm/s
logD [8]: 2.96
pKa [9]: 7.72
clearance [10]: 28 mL/min/kg
Vd [11]: 3.3 L/kg
half-life [12]: 2.5 h
bioavailability [13]: 38%
SMILES: CCOc1cc(CN2CCC(Nc3nc4cc(C(N)=O)ccc4o3)CC2)cc(OCC)c1F
IC50 [5]: 0.43 µM

Ki [1]: 0.199 µM
Ki (Histamine H1 receptor): 3.6 µM
Ratio Ki (Homo sapiens): 18
Ki [2]: > 10 µM
Ki [3]: > 10 µM
Ki [4]: > 10 µM
Ki [14]: 0.094 µM
solubility [6]: 212 µg/mL (≈ 469 µM)
Papp [7]: 2.05 ×10⁻⁶ cm/s
logD [8]: 3.02
pKa [9]: 7.76
SMILES: CCOc1cc(CN2CCC(Nc3nc4ccccc4o3)CC2)cc(OC2CCOCC2)c1

Ki [1]: 0.018 µM
Ki [15]: > 10 µM
Ki [2]: > 10 µM
Ki [3]: > 10 µM
Ki [4]: > 10 µM
solubility [6]: 6 µg/mL (≈ 13.1 µM)
Papp [7]: 2.89 ×10⁻⁶ cm/s
logD [8]: 1.33
IC50 [16]: 0.072 µM
clearance [10]: 20 mL/min/kg
Vd [11]: 1.5 L/kg
half-life [12]: 2.4 h
bioavailability [13]: 39%
SMILES: CCOc1cc(CN2CCC(Nc3nc4ccc(C(=O)O)cc4o3)CC2)cc(OCC)c1F

Ki [1]: 0.529 µM
Ki (Histamine H1 receptor): 0.52 µM
Ratio Ki (Homo sapiens): 1
Ki [2]: > 10 µM
Ki [3]: > 10 µM
Ki [4]: > 10 µM
solubility [6]: > 614 µg/mL
Papp [7]: 1.64 ×10⁻⁶ cm/s
logD [8]: 1.51
pKa [9]: 8.05
clearance [10]: 103 mL/min/kg
Vd [11]: 8.2 L/kg
half-life [12]: 1.7 h
bioavailability [13]: 4%
SMILES: CCOc1cc(CN2CCC(Nc3nc4cc(S(N)(=O)=O)ccc4o3)CC2)ccc1OC
IC50 (hERG (KCNH2)): 3.5 µM
